ChEMBL document CHEMBL2375338, “Hydrolyzable tannins of tamaricaceous plants. V. Structures of monomeric-trimeric tannins and cytotoxicity of macrocyclic-type tannins isolated from Tamarix nilotica (1)” (J Nat Prod, 2013)

Tests used:
[1] = tested on: HSC-4; assay: Cytotoxicity against human HSC4 cells after 48 hrs by MTT assay; type: functional; conditions: HSC-4, 48 h
Outline: (§1)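 Adherent cells seeded 5 × 10^3/well and grown 48 h, then medium replaced with fresh medium holding test compound (DMSO stock 20 mM; top well 100 μM, serial 2-fold dilutions, triplicate wells). After a further 48 h, cells were washed with PBS lacking Ca/Mg and given 0.2 mg/mL MTT for 4 h. Lysis was in DMSO and A540 was read. CC50 came from the dose–response curve.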

[2] = tested on: HL-60; assay: Cytotoxicity against human HL60 cells after 48 hrs by trypan blue exclusion assay; conditions: HL-60, 48 h
[3] = Cytotoxicity against human HGF cells after 48 hrs by MTT assay; type: cell-based; outline: as §1
[4] = tested on: HSC-2; assay: Cytotoxicity against human HSC2 cells after 48 hrs by MTT assay; type: functional; conditions: HSC-2, 48 h; outline: as §1
[5] = Cytotoxicity against human HPC cells after 48 hrs by MTT assay; type: cell-based; outline: as §1
[6] = tested on: HSC-3; assay: Cytotoxicity against human HSC3 cells after 48 hrs by MTT assay; type: functional; conditions: HSC-3, 48 h; outline: as §1
[7] = Cytotoxicity against human HPLF cells after 48 hrs by MTT assay; type: cell-based; outline: as §1

Row | Compound | CC50 [1] | CC50 [2] | CC50 at 48 h [3] | CC50 [4] | CC50 at 48 h [5] | CC50 [6] | CC50 at 48 h [7]
1 | O=C1O[C@@H]2O[C@@H]3COC(=O)c4cc(O)c(O)c(O)c4-c4c(cc(O)c(O)c4O)C(=O)O[C@H]3[C@H](OC(=O)c3cc(O)c(O)c(O)c3)[C@H]2OC(=O)c2cc(O)c(O)c(O)c2Oc2cc(cc(O)c2O)C(=O)O[C@@H]2O[C@H](CO)[C@@H](O)[C@H](OC(=O)c3cc(O)c(O)c(O)c3)[C@H]2OC(=O)c2cc(O)c(O)c(O)c2Oc2c(O)cc1cc2O | 26.6 µM | 62 µM | > 100 µM | 20.2 µM | 80.3 µM | 20.8 µM | > 100 µM
2 | O=C1O[C@@H]2O[C@@H]3COC(=O)c4cc(O)c(O)c(O)c4-c4c(cc(O)c(O)c4O)C(=O)O[C@H]3[C@H](OC(=O)c3cc(O)c(O)c(O)c3)[C@H]2OC(=O)c2cc(O)c(O)c(O)c2Oc2c(O)cc(cc2O)C(=O)O[C@@H]2O[C@@H]3COC(=O)c4cc(O)c(O)c(O)c4-c4c(cc(O)c(O)c4O)C(=O)O[C@H]3[C@H](OC(=O)c3cc(O)c(O)c(O)c3)[C@H]2OC(=O)c2cc(O)c(O)c(O)c2Oc2c(O)cc1cc2O | 43 µM | 55.9 µM | 93.6 µM | 23 µM | 88.3 µM | 47.8 µM | > 100 µM
3 | O=C1O[C@@H]2O[C@@H]3COC(=O)c4cc(O)c(O)c(O)c4-c4c(cc(O)c(O)c4O)C(=O)O[C@H]3[C@H](OC(=O)c3cc(O)c(O)c(O)c3)[C@H]2OC(=O)c2cc(O)c(O)c(O)c2Oc2c(O)cc(cc2O)C(=O)O[C@@H]2O[C@H](CO)[C@@H](O)[C@H](OC(=O)c3cc(O)c(O)c(O)c3)[C@H]2OC(=O)c2cc(O)c(O)c(O)c2Oc2cc1cc(O)c2O | 24.5 µM | 70.8 µM | > 100 µM | 18.5 µM | 81 µM | 21.9 µM | > 100 µM
4 | O=C1O[C@@H]2O[C@@H]3COC(=O)c4cc(O)c(O)c(O)c4-c4c(cc(O)c(O)c4O)C(=O)O[C@H]3[C@H](OC(=O)c3cc(O)c(O)c(O)c3)[C@H]2OC(=O)c2cc(O)c(O)c(O)c2Oc2cc(cc(O)c2O)C(=O)O[C@@H]2O[C@@H]3COC(=O)c4cc(O)c(O)c(O)c4-c4c(cc(O)c(O)c4O)C(=O)O[C@H]3[C@H](OC(=O)c3cc(O)c(O)c(O)c3)[C@H]2OC(=O)c2cc(O)c(O)c(O)c2Oc2c(O)cc1cc2O | 28.7 µM | 54.2 µM | 95 µM | 19.9 µM | 84.3 µM | 24.3 µM | > 100 µM
5 | O=C1O[C@@H]2O[C@@H]3COC(=O)c4cc(O)c(O)c(O)c4-c4c(cc(O)c(O)c4O)C(=O)O[C@H]3[C@H](OC(=O)c3cc(O)c(O)c(O)c3)[C@H]2OC(=O)c2cc(O)c(O)c(O)c2Oc2cc(cc(O)c2O)C(=O)O[C@@H]2O[C@@H]3COC(=O)c4cc(O)c(O)c(O)c4-c4c(cc(O)c(O)c4O)C(=O)O[C@H]3[C@H](OC(=O)c3cc(O)c(O)c(O)c3)[C@H]2OC(=O)c2cc(O)c(O)c(O)c2Oc2cc(cc(O)c2O)C(=O)O[C@@H]2O[C@@H]3COC(=O)c4cc(O)c(O)c(O)c4-c4c(cc(O)c(O)c4O)C(=O)O[C@H]3[C@H](OC(=O)c3cc(O)c(O)c(O)c3)[C@H]2OC(=O)c2cc(O)c(O)c(O)c2Oc2c(O)cc1cc2O | 42.9 µM | 30.5 µM | 96.6 µM | 22.3 µM | 90.7 µM | 34.2 µM | > 100 µM
